From ChEMBL document CHEMBL1144008, “Synthesis, nitric oxide release, and anti-leukemic activity of glutathione-activated nitric oxide prodrugs: Structural analogues of PABA/NO, an anti-cancer lead compound” (Bioorg Med Chem, 2008)

Tests used:
[1] = tested on: HL-60; experiment: Antiproliferative activity against human HL60 cells by MTS assay; type: functional, cell-based
Procedure, shortened: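 HL-60 human myeloid leukemia cells grown in RPMI 1640 with 10% FBS, 37 °C, 5% CO2. Seeded 10,000 cells/100 µL; compounds (DMSO stocks serially diluted in PBS, final DMSO 0.5%) added 24 h after plating. Viable cells read by MTS after 3 days. IC50 from nonlinear fit of absorbance vs concentration to a Hill-slope equation.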

[2] = Nitric oxide release at 100 to 150 nM in pH7.4 in presence of GSH; type: functional
Procedure, shortened: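 Performed in 0.1 M pH 7.4 phosphate buffer with 1 mM GSH, sparged with inert gas until detector baseline was steady. Prodrug stock injected to final 100–150 nM. NO release followed at 37 °C. Area under the release curve integrated to give mol NO released per mol compound.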

Row | SMILES | IC50 [1] [µM] | Activity [2] [%]
1 | CN(C)c1ccc(C(=O)Oc2cc(O/N=[N+](\[O-])N(C)C)c([N+](=O)[O-])cc2[N+](=O)[O-])cc1 | > 25 | 30
2 | COc1ccc2cc(C(C)C(=O)Oc3cc(O/N=[N+](\[O-])N(C)C)c([N+](=O)[O-])cc3[N+](=O)[O-])ccc2c1 (stereo not given) | > 25 | 5
3 | CC(=O)Nc1ccc(S(=O)(=O)Oc2cc(O/N=[N+](\[O-])N(C)C)c([N+](=O)[O-])cc2[N+](=O)[O-])cc1 | 3.9 | 96
4 | CN(C)/[N+]([O-])=N/Oc1cc(OC(=O)c2ccccc2)c([N+](=O)[O-])cc1[N+](=O)[O-] | > 25 | 15
5 | CN(C(=O)c1ccccc1)c1cc(O/N=[N+](\[O-])N(C)C)c([N+](=O)[O-])cc1[N+](=O)[O-] | 1.6 | 99
6 | CN(C)/[N+]([O-])=N/Oc1cc(OC(=O)c2ccc(N)cc2)c([N+](=O)[O-])cc1[N+](=O)[O-] | 13 | 63
7 | CC(=O)Oc1ccccc1C(=O)Oc1cc(O/N=[N+](\[O-])N(C)C)c([N+](=O)[O-])cc1[N+](=O)[O-] | > 25 | 7
8 | CC(=O)Nc1ccc(Oc2cc(O/N=[N+](\[O-])N(C)C)c([N+](=O)[O-])cc2[N+](=O)[O-])cc1 | 2.3 | 93
9 | CCN(C(=O)c1ccccc1)c1cc(O/N=[N+](\[O-])N(C)C)c([N+](=O)[O-])cc1[N+](=O)[O-] | 1.4 | 100
10 | CC(C)Cc1ccc(C(C)C(=O)Oc2cc(O/N=[N+](\[O-])N(C)C)c([N+](=O)[O-])cc2[N+](=O)[O-])cc1 (stereo not given) | > 25 | 0
11 | CN(C)/[N+]([O-])=N/Oc1cc(Nc2ccc(CO)cc2)c([N+](=O)[O-])cc1[N+](=O)[O-] | 6.8 | 100
12 | CN(C)/[N+]([O-])=N/Oc1cc(OC(=O)c2cccnc2)c([N+](=O)[O-])cc1[N+](=O)[O-] | > 25 | 4
13 | CC(=O)Nc1ccc(C(=O)Oc2cc(O/N=[N+](\[O-])N(C)C)c([N+](=O)[O-])cc2[N+](=O)[O-])cc1 | 22 | 20
14 | CN(C)/[N+]([O-])=N\Oc1cc(O)c([N+](=O)[O-])cc1[N+](=O)[O-] | > 25 | 0
15 | CNc1ccc(C(=O)Oc2cc(O/N=[N+](\[O-])N(C)C)c([N+](=O)[O-])cc2[N+](=O)[O-])cc1 | 3.9 | 73
